As usually defined, the inhibition is the relative decrease from the control value, in per cent. One may read the bioavailability as dose-corrected exposure relative to a reference, in per cent. The low end stands for poor availability, the high end for good availability. Usually clearance stands for a measure of how efficiently the substance is removed, as volume per time. Lower therefore signals a low capacity for elimination.

Each structure is given as a SMILES string. Converted amounts (≈) assume the structure as drawn.

These results are taken from ChEMBL document CHEMBL4251655 (Eur J Med Chem, 2018).

For data set [1], the target named is T1, Serine/threonine-protein kinase Nek2 (Homo sapiens) (UniProt P51955).
T1 sequence (whole entry): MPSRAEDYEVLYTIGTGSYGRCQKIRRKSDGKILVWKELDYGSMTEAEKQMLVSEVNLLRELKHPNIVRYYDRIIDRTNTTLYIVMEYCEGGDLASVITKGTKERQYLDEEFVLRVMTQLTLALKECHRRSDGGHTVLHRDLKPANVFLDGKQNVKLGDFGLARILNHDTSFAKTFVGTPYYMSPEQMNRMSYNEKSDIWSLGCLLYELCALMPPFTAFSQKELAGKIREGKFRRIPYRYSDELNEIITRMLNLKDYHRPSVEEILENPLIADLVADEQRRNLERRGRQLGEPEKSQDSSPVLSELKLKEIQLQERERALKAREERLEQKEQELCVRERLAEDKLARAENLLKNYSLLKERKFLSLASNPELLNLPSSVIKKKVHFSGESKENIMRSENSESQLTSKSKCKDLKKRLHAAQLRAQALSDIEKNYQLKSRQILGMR
The data set can be described thus: Inhibition of recombinant human full length His-tagged NEK2 expressed in baculovirus expression system at 1 uM relative to control. In a few lines:
(§1)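 Forty-kinase selectivity panel; each compound tested at a single 1 µM concentration in the presence of 1 mM ATP; result given as percent inhibition.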

Data set [2] can be described thus: Oral bioavailability in rat at 1 mg/kg administered via gavage. The class given is ADME, organism-based. As to conditions: in vivo. In outline: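 Rat, oral dosing as a solution.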
Data set [3] has as its target T2, Serine/threonine-protein kinase Sgk1 (Homo sapiens) (UniProt O00141).
T2 sequence (whole entry): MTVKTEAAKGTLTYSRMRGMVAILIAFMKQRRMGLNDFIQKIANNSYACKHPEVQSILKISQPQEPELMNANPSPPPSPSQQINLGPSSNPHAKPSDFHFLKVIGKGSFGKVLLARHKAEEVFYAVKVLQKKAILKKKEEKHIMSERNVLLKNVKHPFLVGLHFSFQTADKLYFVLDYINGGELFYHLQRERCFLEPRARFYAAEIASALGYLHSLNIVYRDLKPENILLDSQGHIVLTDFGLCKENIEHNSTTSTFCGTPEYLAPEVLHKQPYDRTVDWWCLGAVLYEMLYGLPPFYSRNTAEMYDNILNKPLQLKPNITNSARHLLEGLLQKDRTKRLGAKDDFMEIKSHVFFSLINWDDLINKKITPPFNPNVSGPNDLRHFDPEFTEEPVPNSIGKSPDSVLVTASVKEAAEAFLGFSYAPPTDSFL
The data set can be described thus: Inhibition of recombinant human GST-tagged SGK1 expressed in baculovirus expression system at 1 uM relative to control. In outline: as §1

In data set [4] the target is T3, Tyrosine-protein kinase JAK3 (Homo sapiens) (UniProt P52333).
T3 sequence (whole entry): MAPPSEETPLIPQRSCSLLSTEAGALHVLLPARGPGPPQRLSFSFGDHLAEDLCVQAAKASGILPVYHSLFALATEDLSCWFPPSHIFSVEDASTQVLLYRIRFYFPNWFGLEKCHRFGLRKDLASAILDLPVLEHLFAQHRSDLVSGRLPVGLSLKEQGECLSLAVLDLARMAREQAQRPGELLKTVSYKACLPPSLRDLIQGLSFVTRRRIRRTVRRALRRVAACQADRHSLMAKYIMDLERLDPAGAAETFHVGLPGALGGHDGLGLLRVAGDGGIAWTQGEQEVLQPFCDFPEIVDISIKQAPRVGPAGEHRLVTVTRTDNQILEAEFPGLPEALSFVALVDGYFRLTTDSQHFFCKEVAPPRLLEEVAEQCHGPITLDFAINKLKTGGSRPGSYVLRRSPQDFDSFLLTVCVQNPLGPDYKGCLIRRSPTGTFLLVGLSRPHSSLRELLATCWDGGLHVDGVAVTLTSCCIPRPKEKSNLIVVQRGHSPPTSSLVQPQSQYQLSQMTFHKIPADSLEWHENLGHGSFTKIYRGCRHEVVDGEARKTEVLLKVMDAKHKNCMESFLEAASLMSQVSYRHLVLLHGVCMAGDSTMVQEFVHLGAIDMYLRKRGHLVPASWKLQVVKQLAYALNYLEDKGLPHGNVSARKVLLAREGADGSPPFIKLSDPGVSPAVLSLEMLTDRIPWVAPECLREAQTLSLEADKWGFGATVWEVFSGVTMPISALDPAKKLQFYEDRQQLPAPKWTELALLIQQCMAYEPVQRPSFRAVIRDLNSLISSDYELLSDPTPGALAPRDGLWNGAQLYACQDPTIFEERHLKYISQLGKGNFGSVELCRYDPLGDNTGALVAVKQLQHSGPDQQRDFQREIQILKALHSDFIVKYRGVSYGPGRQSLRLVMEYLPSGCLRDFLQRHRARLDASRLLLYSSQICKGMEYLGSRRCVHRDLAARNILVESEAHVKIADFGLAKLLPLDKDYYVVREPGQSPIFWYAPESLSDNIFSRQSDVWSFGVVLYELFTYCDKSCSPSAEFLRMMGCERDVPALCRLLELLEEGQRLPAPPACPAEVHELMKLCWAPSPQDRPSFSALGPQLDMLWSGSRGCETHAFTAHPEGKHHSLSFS
The data set can be described thus: Inhibition of recombinant human GST-tagged JAK3 expressed in baculovirus expression system at 1 uM relative to control. In outline: as §1

A short description of data set [5]: Clearance in rat at 1 mg/kg, iv by LC-MS/MS analysis. The class given is ADME, organism-based. As to conditions: in vivo. In outline: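 Rat, single 1 mg/kg intravenous dose.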
Data set [6] in a line: Clearance in rat hepatocytes assessed per million cells. Type of data set: ADME, cell-based, Hepatocyte.
A short description of data set [7]: Thermodynamic solubility of the compound at pH 7.4. The class given is physicochemical. Conditions: buffer, read-out: Therm_solubility.
Data set [8] has as its target cAMP-dependent protein kinase catalytic subunit alpha (Homo sapiens) (UniProt P17612). The data set can be described thus: Inhibition of recombinant human His-tagged PRKACA expressed in Escherichia coli at 1 uM relative to control. In a few lines: as §1

In the case of `COc1ccc(S(C)(=O)=O)cc1C(=O)Nc1cccc(-c2nncn2C(C)C)n1`, the inhibition was 1% in data set [1], 2% in data set [3], 12% in data set [4] and -5% in data set [8]. Besides, the bioavailability in data set [2] turned out to be 8%. The compound also registered a clearance in data set [5] of 41 mL/min/kg. In data set [6], this compound registered a CLH of less than 6 µL/min/1e6 cells. For the same compound, the solubility thermodynamic in data set [7] stood at 5 µM (≈ 2.08 µg/mL).

With `COc1cc(C)c(C(N)=O)cc1C(=O)Nc1cccc(-c2nncn2C(C)C)n1`, the figures for the inhibition in data set [3], in data set [4] and in data set [8] were -2%, 3% and -1%, respectively.

Turning to `COc1ccc(C(N)=O)cc1C(=O)Nc1cccc(-c2nncn2C(C)C)n1`, the inhibition was -9% in data set [3] and -1% in data set [8].

For the compound `COc1cc(C)c(S(C)(=O)=O)cc1C(=O)Nc1cccc(-c2nncn2C(C)C)n1`, the inhibition in data set [3] was 1%; in data set [4] it was 0%; in data set [8], 3%.

`COc1ccc(S(N)(=O)=O)cc1C(=O)Nc1cccc(-c2nncn2C(C)C)n1`: the inhibition in data set [1] was -3%; in data set [4] it was -8%. Further, the clearance in data set [5] came out at 35 mL/min/kg. Besides, the CLH in data set [6] is less than 6 µL/min/1e6 cells. For the same compound, the solubility thermodynamic in data set [7] is 1.2 µM (≈ 0.5 µg/mL).

Consider `COc1cc(C)c(S(N)(=O)=O)cc1C(=O)Nc1cccc(-c2nncn2C(C)C)n1`, for which the inhibition stood at 0% in data set [1], 1% in data set [3], 16% in data set [4] and 1% in data set [8].
